Holding throughout (format): functional
Test [1] relates to Rattus norvegicus. In words: Percent change from pre-treatment in HDL-Cholesterol level at 97 mg/kg after 2 weeks. An outline of the steps: (§1)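 Female obese Zucker fatty rats Crl:(Zuc)-faBR, 10–12 weeks old (400–500 g), n=3–4, fed chow. Dosed by oral gavage once daily in 20% EtOH/80% PEG-200 for up to 14 days. Serum taken after a 6 h fast before dosing, at day 7 (orbital plexus) and at day 14 (cardiac puncture). TG by enzymatic kit on analyzer. HDL-C and non-HDL-C from Superose 6 gel-filtration profile area × total cholesterol. Results given as % change from pretreatment.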

The species named for test [2] is Rattus norvegicus. Nature of the test: In vitro inhibitory concentration against lipid synthesis in primary rat hepatocyte culture. An outline of the steps:
(§2)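 Primary hepatocytes isolated from male Sprague-Dawley rats (Seglen method) and plated on collagen in DMEM with 20% FBS, 100 nM insulin, 25 mM glucose. Medium made serum-free after 4 h, cultured overnight to monolayers. Then 4 h incubation with 0.25 μCi [14C]-acetate/well (1 Ci/mol) and 0–300 μM compound. Lipids extracted into scintillant and counted. IC50 derived from lipid synthesis rates by nonlinear sigmoidal fit.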

In test [3] the test system is Rattus norvegicus. Nature of the test: Percent change from pre-treatment in Non HDL-Cholesterol level at 97 mg/kg after 2 weeks. An outline of the steps: as §1
The test system of test [4] is Rattus norvegicus. In words: Percent change from pre-treatment in Triglycerides level at 97 mg/kg after 2 weeks. An outline of the steps: as §1
The subject of test [5] is Rattus norvegicus. In words: Percent change from pre-treatment in Non HDL-Cholesterol level at 97 mg/kg after 1 week. An outline of the steps:
as §1

The test system of test [6] is Rattus norvegicus. In words: Percent change from pre-treatment in Triglycerides level at 97 mg/kg after 1 week. An outline of the steps:
as §1

Test [7] has as its system Rattus norvegicus. Nature of the test: Percent change from pre-treatment Non HDL-Cholesterol level at 100 mg/Kg after 2 weeks. An outline of the steps: as §1
The test system of test [8] is Rattus norvegicus. In words: Percent change from pre-treatment Non HDL-Cholesterol level at 100 mg/Kg after 1 week. An outline of the steps:
as §1

The subject of test [9] is Rattus norvegicus. Nature of the test: Percent change from pre-treatment HDL-Cholesterol level at 100 mg/Kg after 1 week. An outline of the steps: as §1
For test [10], the system named is Rattus norvegicus. Nature of the test: Percent change from pre-treatment triglycerides level at 100 mg/Kg after 2 weeks. An outline of the steps:
as §1

Test [11] relates to Rattus norvegicus. In words: Percent change from pre-treatment triglycerides level at 100 mg/Kg after 1 week. An outline of the steps: as §1
Test [12] has as its system Rattus norvegicus. Nature of the test: Percent change from pre-treatment HDL-Cholesterol level at 100 mg/Kg after 2 weeks. An outline of the steps:
as §1

Test [13] has as its system Rattus norvegicus. Nature of the test: Percent change from pre-treatment in Non HDL-Cholesterol level at 30 mg/kg after 2 weeks. An outline of the steps:
as §1

Test [14] deals with Rattus norvegicus. Nature of the test: Percent change from pre-treatment in Non HDL-Cholesterol level at 30 mg/kg after 1 week. An outline of the steps: as §1
Test [15] has as its system Rattus norvegicus. In words: Percent change from pre-treatment in Triglycerides level at 30 mg/kg after 2 weeks. An outline of the steps:
as §1

The subject of test [16] is Rattus norvegicus. In words: Percent change from pre-treatment in Triglycerides level at 30 mg/kg after 1 week. An outline of the steps:
as §1

Test [17] deals with Rattus norvegicus. Nature of the test: Percent change from pre-treatment in HDL-Cholesterol level at 30 mg/kg after 1 week. An outline of the steps: as §1
Test [18] relates to Rattus norvegicus. In words: Percent change from pre-treatment in HDL-Cholesterol level at 80 mg/kg after 2 weeks. An outline of the steps:
as §1

The subject of test [19] is Rattus norvegicus. In words: Percent change from pre-treatment in Triglycerides level at 80 mg/kg after 2 weeks. An outline of the steps:
as §1

The subject of test [20] is Rattus norvegicus. Nature of the test: Percent change from pre-treatment in Non HDL-Cholesterol level at 80 mg/kg after 2 weeks. An outline of the steps:
as §1

The test system of test [21] is Rattus norvegicus. In words: Percent change from pre-treatment in HDL-Cholesterol level at 80 mg/kg after 1 week. An outline of the steps:
as §1

In test [22] the test system is Rattus norvegicus. Nature of the test: Percent change from pre-treatment in Triglycerides level at 80 mg/kg after 1 week. An outline of the steps:
as §1

The subject of test [23] is Rattus norvegicus. Nature of the test: Percent change from pre-treatment in Non HDL-Cholesterol level at 80 mg/kg after 1 week. An outline of the steps:
as §1

Test [24] deals with Rattus norvegicus. Nature of the test: Percent change from pre-treatment in HDL-Cholesterol level at 30 mg/kg after 2 weeks. An outline of the steps: as §1
For test [25], the species on record is Rattus norvegicus. In words: In Vitro inhibitory concentration against lipid synthesis in primary rat hepatocyte culture. na=Not active; inhibition of [14C]acetate incorporation into total lipids is less than 50% at 300 uM. An outline of the steps:
as §2

SMILES strings stand for the structures.

Usually IC50 stands for the concentration needed to halve the response being measured. The low end stands for inhibition by little substance, the high end for a need for much substance. As for `CC(C)(CO)CCCC1CCC(CCCC(C)(C)CO)O1` (centres undefined), the Change is reported as 140% with Rattus norvegicus [1]; 31% with Rattus norvegicus [3]; -13% with Rattus norvegicus [4]; 11% in the test on Rattus norvegicus [5]; -49% in the test on Rattus norvegicus [6]. The IC50 in the test filed under Rattus norvegicus [2] was found to be 9 µM.
Take `CC(C)(CCCCOCCCCC(C)(C)CCC(=O)O)CCC(=O)O`: the Change was -30% in the test on Rattus norvegicus [7]; -50% in the test with Rattus norvegicus [8]; 13% with Rattus norvegicus [9]; -73% in the test on Rattus norvegicus [10]; -80% in the test on Rattus norvegicus [11]; 39% in the test with Rattus norvegicus [12]. In the test listed under Rattus norvegicus [2], this compound returned an IC50 of 22 µM.
In the case of `CC(C)(CO)CCCCCOCCCCC(C)(C)CO`, the Change in the test on Rattus norvegicus [13] was 17%; in the test on Rattus norvegicus [14], -26%; in the test with Rattus norvegicus [15], -77%; in the test on Rattus norvegicus [16], -66%; with Rattus norvegicus [17], 71%. Moreover, 11 µM corresponded to half-maximal inhibition in the test listed under Rattus norvegicus [2] (IC50).
For the compound `CC(C)(CO)Cc1cccc(Oc2cccc(CC(C)(C)CO)c2)c1`, the Change in the test with Rattus norvegicus [7] is recorded as -50%; in the test with Rattus norvegicus [8], -50%; in the test on Rattus norvegicus [9], 17%; with Rattus norvegicus [10] it was -54%; in the test on Rattus norvegicus [11], -32%; in the test with Rattus norvegicus [12] it was 25%. Moreover, the 50% inhibitory concentration (IC50) in the test listed under Rattus norvegicus [2] was 98 µM.
`CC(C)(CO)CCCCCCCCCC(C)(C)CO`: the Change with Rattus norvegicus [7] is recorded as -75%; with Rattus norvegicus [8], -67%; in the test on Rattus norvegicus [9], 189%; in the test on Rattus norvegicus [10] it was -82%; with Rattus norvegicus [11], -83%; in the test with Rattus norvegicus [12], 137%. Further, in the test listed under Rattus norvegicus [2], the IC50 came to 4 µM.
Consider `CC(C)(CO)CCCCCCCCCCCC(C)(C)CO`, for which the Change in the test with Rattus norvegicus [7] is listed as 48%; in the test with Rattus norvegicus [8], -20%; with Rattus norvegicus [9] it was -5%; in the test on Rattus norvegicus [10], -35%; in the test on Rattus norvegicus [11] it was -70%; in the test with Rattus norvegicus [12] it was -1%. Further, the IC50 in the test filed under Rattus norvegicus [2] was determined as 4 µM.
With `CC(C)(CCCCCCCCCCCC(C)(C)C(=O)O)C(=O)O`, the Change was -60% with Rattus norvegicus [7]; -66% in the test on Rattus norvegicus [8]; -14% in the test on Rattus norvegicus [9]; -87% with Rattus norvegicus [10]; -89% in the test with Rattus norvegicus [11]; -6% in the test with Rattus norvegicus [12]. Further, in the test listed under Rattus norvegicus [2], half-maximal inhibition (IC50) required 7 µM.
As to `CC(C)(CCOCCCOCCC(C)(C)C(=O)O)C(=O)O`, the Change in the test with Rattus norvegicus [18] is -5%; in the test on Rattus norvegicus [19] it was 46%; with Rattus norvegicus [20] it was 15%; in the test with Rattus norvegicus [21], -18%; in the test with Rattus norvegicus [22], 5%; with Rattus norvegicus [23], -10%.
In the case of `CC(C)(CO)CCCCOCCCC(C)(C)CO`, the Change in the test on Rattus norvegicus [13] amounted to 74%; in the test on Rattus norvegicus [14] it was 44%; in the test on Rattus norvegicus [15], 32%; in the test with Rattus norvegicus [16], 21%; in the test on Rattus norvegicus [17] it was 24%; in the test with Rattus norvegicus [24], 40%. The IC50 in the test listed under Rattus norvegicus [2] was found to be 17 µM.
`CC(C)(CO)CCCCOCCCCC(C)(CO)c1ccccc1` (centres undefined): the Change in the test on Rattus norvegicus [7] was -13%; with Rattus norvegicus [8], -55%; with Rattus norvegicus [9], 26%; in the test on Rattus norvegicus [10] it was -45%; in the test on Rattus norvegicus [11] it was -61%; in the test on Rattus norvegicus [12] it was 52%. Also, in the test listed under Rattus norvegicus [2], half-maximal inhibition (IC50) required 5 µM.
As to `CC(C)(CO)CCCCOCCCCC(C)(C)COC1CCCCO1` (centres undefined), the Change was -14% with Rattus norvegicus [7]; -28% with Rattus norvegicus [8]; 130% in the test with Rattus norvegicus [9]; -63% in the test with Rattus norvegicus [10]; -69% with Rattus norvegicus [11]; 152% with Rattus norvegicus [12]. For the same compound, half-maximal inhibition in the test listed under Rattus norvegicus [2] (IC50) required 11 µM.
Consider `CC(CO)(CCCCOCCCC(C)(CO)c1ccccc1)c1ccccc1` (centres undefined), for which, in the test filed under Rattus norvegicus [25], the half-inhibitory concentration (IC50) result is “Not Active”. In addition, the Change was 45% in the test on Rattus norvegicus [13]; 16% in the test with Rattus norvegicus [14]; 21% in the test on Rattus norvegicus [15]; -1% in the test with Rattus norvegicus [16]; -2% with Rattus norvegicus [17]; -20% in the test with Rattus norvegicus [24].
Turning to `CC(C)(CO)CCCOCCOCCCC(C)(C)CO`, in the test listed under Rattus norvegicus [25], the concentration for half-maximal inhibition (IC50) result is “Not Active”. The Change with Rattus norvegicus [7] is given as 45%; in the test with Rattus norvegicus [8], 33%; with Rattus norvegicus [9], 3%; in the test on Rattus norvegicus [10], 6%; with Rattus norvegicus [11], -9%; in the test on Rattus norvegicus [12], 10%.
`CC(CO)(CCCOCCCC(C)(CO)c1ccccc1)c1ccccc1` (centres undefined): the Change was -26% in the test with Rattus norvegicus [7]; -32% in the test with Rattus norvegicus [8]; 7% with Rattus norvegicus [9]; -18% in the test with Rattus norvegicus [10]; -27% in the test on Rattus norvegicus [11]; 5% with Rattus norvegicus [12]. Also, the midpoint of inhibition in the test filed under Rattus norvegicus [2], the IC50, lay at 130 µM.
As to `CC(C)(Cc1cccc(Oc2cccc(CC(C)(C)C(=O)O)c2)c1)C(=O)O`, the Change was -21% in the test with Rattus norvegicus [7]; -59% with Rattus norvegicus [8]; 20% in the test on Rattus norvegicus [9]; -27% in the test with Rattus norvegicus [10]; -46% with Rattus norvegicus [11]; 16% in the test on Rattus norvegicus [12]. For the same compound, in the test filed under Rattus norvegicus [2], half-maximal inhibition (IC50) required 53 µM.
Consider `CC(C)(CCCCOCCCCC(C)(C)COC1CCCCO1)COC1CCCCO1` (centres undefined), for which the Change in the test on Rattus norvegicus [7] is on record as 92%; with Rattus norvegicus [8] it was 46%; in the test with Rattus norvegicus [9], 43%; in the test on Rattus norvegicus [10], 22%; with Rattus norvegicus [11], -1%; in the test on Rattus norvegicus [12], 79%. In addition, half-maximal inhibition in the test listed under Rattus norvegicus [2] (IC50) required 20 µM.
Consider `CC(C)(CO)CCCC1CCCC(CCCC(C)(C)CO)O1` (centres undefined), for which the Change with Rattus norvegicus [7] is reported as -31%; with Rattus norvegicus [8] it was -70%; with Rattus norvegicus [9], 75%; in the test with Rattus norvegicus [10] it was -46%; in the test on Rattus norvegicus [11], -74%. Moreover, in the test filed under Rattus norvegicus [2], the midpoint of inhibition, the IC50, lay at 39 µM.
Turning to `CC(C)(CCCOCCOCCCC(C)(C)C(=O)O)C(=O)O`, the Change with Rattus norvegicus [7] is given as -13%; with Rattus norvegicus [8], -38%; with Rattus norvegicus [9], -6%; with Rattus norvegicus [10] it was -13%; with Rattus norvegicus [11], -24%; with Rattus norvegicus [12], -4%. The same compound showed an IC50 in the test listed under Rattus norvegicus [2] of 72 µM.
For `CC(C)(CO)CCCOCCCC(C)(C)CO`, the IC50 result in the test filed under Rattus norvegicus [25] is reported as “Not Active”. The Change was 58% in the test with Rattus norvegicus [13]; 7% in the test with Rattus norvegicus [14]; 77% in the test on Rattus norvegicus [15]; 21% in the test with Rattus norvegicus [16]; -13% in the test on Rattus norvegicus [17]; -8% with Rattus norvegicus [24].

These data come from ChEMBL document CHEMBL1137218, “Long hydrocarbon chain ether diols and ether diacids that favorably alter lipid disorders in vivo” (J Med Chem, 2004).
